Measurements taken from paper PMC11522000 (Nature Microbiology, 2024).
≈ marks a conversion by molar mass, not a printed value.

Assays:
CpPI(4)K = molecular target: T1, CpPI(4)K (Cryptosporidium parvum, UniProt Q5CVD3); assay: PI; format: biochemical, C. parvum
T1 sequence (Q5CVD3 1-1114): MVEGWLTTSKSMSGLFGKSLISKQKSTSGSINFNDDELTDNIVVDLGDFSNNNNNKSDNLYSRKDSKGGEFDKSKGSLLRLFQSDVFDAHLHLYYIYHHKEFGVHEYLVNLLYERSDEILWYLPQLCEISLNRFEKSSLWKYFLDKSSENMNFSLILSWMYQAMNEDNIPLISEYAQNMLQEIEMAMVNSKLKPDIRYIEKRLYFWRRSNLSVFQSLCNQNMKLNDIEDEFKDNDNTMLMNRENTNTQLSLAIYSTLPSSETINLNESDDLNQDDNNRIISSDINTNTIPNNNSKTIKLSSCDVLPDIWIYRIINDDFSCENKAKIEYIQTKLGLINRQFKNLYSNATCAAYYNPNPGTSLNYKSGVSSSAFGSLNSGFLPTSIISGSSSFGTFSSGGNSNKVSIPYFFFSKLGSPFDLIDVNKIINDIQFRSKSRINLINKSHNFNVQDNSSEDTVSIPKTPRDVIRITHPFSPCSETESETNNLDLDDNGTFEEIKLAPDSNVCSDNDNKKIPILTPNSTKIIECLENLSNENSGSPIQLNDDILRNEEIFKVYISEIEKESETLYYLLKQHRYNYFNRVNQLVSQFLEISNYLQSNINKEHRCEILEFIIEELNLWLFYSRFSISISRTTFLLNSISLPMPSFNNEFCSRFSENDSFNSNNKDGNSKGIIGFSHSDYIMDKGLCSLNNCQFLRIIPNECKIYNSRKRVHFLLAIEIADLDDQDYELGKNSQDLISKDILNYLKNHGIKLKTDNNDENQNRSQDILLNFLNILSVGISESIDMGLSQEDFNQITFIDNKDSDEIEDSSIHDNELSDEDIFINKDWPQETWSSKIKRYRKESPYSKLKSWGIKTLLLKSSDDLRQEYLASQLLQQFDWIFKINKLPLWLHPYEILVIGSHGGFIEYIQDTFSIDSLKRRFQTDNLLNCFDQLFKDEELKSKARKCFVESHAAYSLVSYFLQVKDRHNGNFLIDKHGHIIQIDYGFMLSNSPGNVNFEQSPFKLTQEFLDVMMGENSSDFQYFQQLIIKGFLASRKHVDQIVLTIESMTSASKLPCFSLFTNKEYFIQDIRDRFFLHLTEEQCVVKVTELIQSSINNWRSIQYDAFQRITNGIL
How it was run: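 Enzyme was pre-incubated with compound for 5 min at room temperature. The reaction was started with substrate mix at twice final strength (PI, ATP, Tris-HCl pH 7.5, DTT, 0.05% Triton X-100, MnCl2) and run 50 min at room temperature. ADP was measured by ADP-Glo luminescence. IC50s came from in-plate duplicate 10-point 3-fold dilutions, with DMSO and reference-inhibitor controls. The C. parvum enzymes (wild type and mutants) were full-length proteins expressed from baculovirus in Sf21 cells.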

HsPI(4)K = HsPI(4)K (Homo sapiens, UniProt Q9UBF8); assay: PI; format: biochemical; details: HsPI(4)K IC50, 3 μM ATP
[1] = Stability in intestinal S9 fraction; format: in vitro ADME; details: human
How it was run: (§1)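 Test compound added to intestinal S9 fraction of each species to start the reaction. Incubated in a shaking water bath at 37 °C, with samples taken at sequential timepoints. Samples quenched with ice-cold acetonitrile and analysed by LC-MS/MS. Half-life calculated from the rate of parent compound depletion.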

Plasma stability [2] = format: in vitro ADME; details: human
How it was run: (§2)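 Test compound was added to plasma and incubated at 37 °C in a shaking water bath, with samples taken at sequential timepoints. Samples were quenched with ice-cold acetonitrile and analysed by LC-MS/MS, and half-life was calculated from the depletion rate.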

C. parvum = assay: Mouse efficacy study; format: in vivo, C57BL/6 IFN-γ-knockout mice; details: oral 10 mg kg^−1, 5 days; nitazoxanide 100 mg kg^−1
[3] = Hepatocytes metabolic stability; format: in vitro ADME; details: mouse; for half-life: hepatocytes
How it was run: (§3)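 Test compound was incubated with liver microsomes or hepatocytes of each species, and parent depletion was quantified by LC-MS/MS. From this, in vitro half-life and intrinsic clearance were derived, along with predicted metabolic clearance and hepatic extraction ratio.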

[4] = High-throughput equilibrium solubility; format: physicochemical; details: thermodynamic from solid
How it was run: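 Equilibrium solubility was measured by a miniaturized shake-flask method with HPLC quantification.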

Cytotoxicity assay = format: cell-based, human; details: human, HepG2 cells (ATCC CRL-10741), HepG2 CC50, 96 h
Plasma stability [5] = format: in vitro ADME; details: mouse
How it was run: as §2

[6] = Stability in intestinal S9 fraction; format: in vitro ADME; details: mouse
How it was run: as §1

P-glycoprotein (MDR1) = assay: MDCK MDR1 permeability and efflux; format: in vitro ADME; details: dog
[7] = Systemic exposure in the mouse efficacy studies; format: in vivo; details: mouse efficacy study, 10 mg kg^−1 oral
[8] = In vivo pharmacokinetic analysis; parameters: species or system mouse; details: male, C57BL/6, mouse, plasma
How it was run: (§4)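 Animals were male C57BL/6 mice (8–10 weeks), Wistar rats (8–10 weeks) and beagle dogs (12–14 weeks). Each received oral and i.v. doses, with plasma sampling for PK parameters.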

[9] = Hepatocytes metabolic stability; format: in vitro ADME; details: human
How it was run: as §3

[10] = 2 weeks GLP rat toxicology study with toxicokinetics; format: in vivo; details: both, Wistar, plasma, po, 1000 mg/kg/day, EDI048 1000 mg/kg/day; for AUC(0-t): AUC0-8, rat
How it was run: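 Male and female Wistar rats were about 7–8 weeks old at receipt and 9–10 weeks old at the start of dosing. They were dosed for 2 weeks at 50, 250 and 1000 mg/kg/day, with toxicokinetic plasma sampling.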

[11] = In vivo pharmacokinetic analysis; details: male, Beagle, dog, plasma
How it was run: as §4

[12] = 2 weeks GLP dog toxicology study with toxicokinetics; format: in vivo; details: both, beagle, dog, plasma, po, 1000 mg/kg/day, EDI048 1000 mg/kg/day; for AUC(0-t): AUC0-8, dog

Sequence of HsPI(4)K (Q9UBF8 523-816 limits assumed): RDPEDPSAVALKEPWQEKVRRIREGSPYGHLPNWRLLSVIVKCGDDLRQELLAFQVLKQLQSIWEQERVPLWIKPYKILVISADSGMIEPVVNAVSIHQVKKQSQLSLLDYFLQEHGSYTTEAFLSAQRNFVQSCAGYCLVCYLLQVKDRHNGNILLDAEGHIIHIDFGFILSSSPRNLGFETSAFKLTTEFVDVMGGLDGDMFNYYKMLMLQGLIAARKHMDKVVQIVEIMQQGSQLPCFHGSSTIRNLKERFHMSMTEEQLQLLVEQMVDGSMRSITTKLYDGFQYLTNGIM

| Structure (SMILES) | IC50 (CpPI(4)K; CpPI(4)K IC50, 3 μM ATP) | IC50 (CpPI(4)K; CpPI(4)K IC50, running text) | IC50 (HsPI(4)K) | half-life [1] | half-life (Plasma stability [2]) | Hepatocytes ER [3] | half-life [3] | solubility ([4]; FaSSIF) | solubility ([4]; pH 6.8, aqueous buffer) | half-life (Plasma stability [5]) | half-life [6] | Papp A→B (P-glycoprotein (MDR1); MDCK-MDR1) | Papp B→A (P-glycoprotein (MDR1); MDCK-MDR1) | efflux ratio (P-glycoprotein (MDR1); MDCK-MDR1) | efficacy in the mouse model (C. parvum) | CC50 at 96 h (Cytotoxicity assay) | AUC(0-t) ([10]; day 14) | Cmax ([10]; day 14) | Tmax ([10]; day 1) | Tmax ([10]; day 14) | further results |
| --- | --- | --- | --- | --- | --- | --- | --- | --- | --- | --- | --- | --- | --- | --- | --- | --- | --- | --- | --- | --- | --- |
| CCOC(=O)CN(C(=O)c1ccn2ncc(-c3ccc(C(=O)NC)cc3)c2c1)c1ccc(Cl)cc1 [Compound 1, ethyl N-(4-chlorophenyl)-N-(3-(4-(methylcarbamoyl)phenyl)pyrazolo[1,5-a]pyridine-5-carbonyl)glycinate] | 7 ± 2 nM | 2 to 7 nM | 1140 ± 296 nM | 2 h | > 2 h | 74% | 0.223 h | 86 µM (≈ 42.2 µg/mL) | 31 µM (≈ 15.2 µg/mL) | 0.227 h | 2 h | 7.89 ×10⁻⁶ cm/s | 7.4 ×10⁻⁶ cm/s | 0.94 | highly efficacious | 14700 nM |  |  |  |  |  |
| CNC(=O)c1ccc(-c2cnn3ccc(C(=O)N(CCC(=O)OCC(=O)N(C)C)c4ccc(Cl)cc4)cc23)cc1 [Compound 3, 2-(dimethylamino)-2-oxoethyl 3-(N-(4-chlorophenyl)-3-(4-(methylcarbamoyl)phenyl)pyrazolo[1,5-a]pyridine-5-carboxamido)propanoate] | 5 nM |  | 1030 ± 485 nM | 0.75 h |  | 93% | < 0.0467 h | 355 µM (≈ 200 µg/mL) | 11 µM (≈ 6.18 µg/mL) |  | 0.153 h |  |  |  | inactive in vitro and in vivo | 38200 nM |  |  |  |  | AUC (time 0 to last timepoint) [7]: <LLOQ^f; Cmax [7]: <LLOQ^f |
| CNC(=O)c1ccc(-c2cnn3ccc(C(=O)N(C)c4ccc(Cl)c(C(=O)O)c4)cc23)cc1 [Compound 6, 2-chloro-5-(N-methyl-3-(4-(methylcarbamoyl)phenyl)pyrazolo[1,5-a]pyridine-5-carboxamido)benzoic acid] | 31 ± 24 nM |  | 484 ± 119 nM |  |  | 18% | > 2.92 h |  |  |  | > 4 h | 0.56 ×10⁻⁶ cm/s |  | 1.86 |  | > 100000 nM | 1430 ng·h/mL | 242 ng/mL | 1 h | 3 h | AUC ([8]; iv, 1 mg/kg): 1.19 µM·h; AUC ([8]; po, 10 mg/kg): 0.092 µM·h; Cmax ([8]; po, 10 mg/kg): 33.4 nM; solubility ([4]; pH 6.8, aqueous buffer, Solubility pH 6.8, pH 6.8): > 1000 µM; Hepatocytes ER [9]: 33%; half-life ([9]; hepatocytes): > 2.92 h; AUC(0-t) ([10]; day 1): 886 ng·h/mL; Papp B→A (P-glycoprotein (MDR1); MDCK-MDR1, Permeability B–A, MDCK MDR1, basolateral to apical): 1.04 ×10⁻⁶ cm/s; AUC ([11]; iv, 0.1 mg/kg): 0.0319 µM·h; AUC ([11]; po, 0.3 mg/kg): 0.0047 µM·h; Cmax ([11]; po, 0.3 mg/kg): 2 nM; AUC(0-t) ([12]; day 1): 205 ng·h/mL; AUC(0-t) ([12]; day 14): 301 ng·h/mL; Cmax ([12]; day 14): 72.8 ng/mL; Tmax ([12]; day 1): 1.2 h; Tmax ([12]; day 14): 1.15 h |
| COC(=O)c1cc(N(C)C(=O)c2ccn3ncc(-c4ccc(C(=O)O)cc4)c3c2)ccc1Cl [Compound 7, 4-(5-((4-chloro-3-(methoxycarbonyl)phenyl)(methyl)carbamoyl)pyrazolo[1,5-a]pyridin-3-yl)benzoic acid] | 76 nM |  | 11300 nM |  |  |  |  |  |  |  |  |  |  |  |  | > 100000 nM | 0.221 ng·h/mL | 0.046 ng/mL | 3 h | 1 h | AUC(0-t) ([12]; day 1): 642 ng·h/mL; AUC(0-t) ([12]; day 14): 1180 ng·h/mL; Cmax ([12]; day 14): 224 ng/mL; Tmax ([12]; day 1): 1.6 h; Tmax ([12]; day 14): 2.2 h |

Now from value to molecule, other results behind:

| IC50 (CpPI(4)K; CpPI(4)K IC50, 3 μM ATP) | IC50 (CpPI(4)K; CpPI(4)K IC50, running text) | IC50 (HsPI(4)K) | half-life [1] | half-life (Plasma stability [2]) | Hepatocytes ER [3] | half-life [3] | solubility ([4]; FaSSIF) | solubility ([4]; pH 6.8, aqueous buffer) | half-life (Plasma stability [5]) | half-life [6] | Papp A→B (P-glycoprotein (MDR1); MDCK-MDR1) | Papp B→A (P-glycoprotein (MDR1); MDCK-MDR1) | efflux ratio (P-glycoprotein (MDR1); MDCK-MDR1) | Structure (SMILES) | efficacy in the mouse model (C. parvum) | CC50 at 96 h (Cytotoxicity assay) | AUC(0-t) ([10]; day 14) | Cmax ([10]; day 14) | Tmax ([10]; day 1) | Tmax ([10]; day 14) | further results |
| --- | --- | --- | --- | --- | --- | --- | --- | --- | --- | --- | --- | --- | --- | --- | --- | --- | --- | --- | --- | --- | --- |
| 2 nM | 2 to 7 nM | 135 ± 33 nM |  | > 2 h | 52% | 0.597 h | 1000 µM (≈ 463 µg/mL) | 708 µM (≈ 328 µg/mL) | > 2 h | > 4 h | 0.89 ×10⁻⁶ cm/s | 1.65 ×10⁻⁶ cm/s | 1.85 | CNC(=O)c1ccc(-c2cnn3ccc(C(=O)N(CC(=O)O)c4ccc(Cl)cc4)cc23)cc1 [Compound 2, N-(4-chlorophenyl)-N-(3-(4-(methylcarbamoyl)phenyl)pyrazolo[1,5-a]pyridine-5-carbonyl)glycine] | not efficacious in vivo | > 100000 nM |  |  |  |  |  |
| 5 ± 2 nM |  | 203 ± 47 nM | 1.77 h | > 2 h | 91% | 0.0667 h | 147 µM (≈ 68 µg/mL) | 110 µM (≈ 50.9 µg/mL) | > 2 h | 1 h | 2.55 ×10⁻⁶ cm/s | 15.7 ×10⁻⁶ cm/s | 6.15 | COC(=O)c1cc(Cl)ccc1N(C)C(=O)c1ccn2ncc(-c3ccc(C(N)=O)cc3)c2c1 [Compound 5, methyl 2-(3-(4-carbamoylphenyl)-N-methylpyrazolo[1,5-a]pyridine-5-carboxamido)-5-chlorobenzoate] |  | > 100000 nM |  |  |  |  |  |
